{
  "source": "PubChem BioAssay AID1916",
  "about": "(Vanderbilt High Throughput Screening Facility, 2009)",
  "note": "Active and inactive are the calls of the source. No rule for the calls is given here.",
  "data": [
    {"target": "ATP-sensitive inward rectifier potassium channel 1 (Homo sapiens) (UniProt P48048)", "sequence (P48048 whole entry, looked up)": "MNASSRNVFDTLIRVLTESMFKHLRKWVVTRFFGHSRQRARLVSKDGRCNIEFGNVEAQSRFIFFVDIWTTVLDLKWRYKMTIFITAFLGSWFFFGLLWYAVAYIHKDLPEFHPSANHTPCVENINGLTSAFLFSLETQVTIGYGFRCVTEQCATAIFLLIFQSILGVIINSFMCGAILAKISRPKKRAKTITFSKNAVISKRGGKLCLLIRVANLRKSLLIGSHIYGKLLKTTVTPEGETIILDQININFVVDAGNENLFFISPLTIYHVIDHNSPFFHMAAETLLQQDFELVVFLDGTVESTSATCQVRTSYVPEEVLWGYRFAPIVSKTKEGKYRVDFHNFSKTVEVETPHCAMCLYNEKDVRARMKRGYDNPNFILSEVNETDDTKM", "test": "Kir1.1 thallium flux block, concentration series – Tet-inducible ROMK cells, FluoZin2, SAR follow-up (AID 1916)", "conditions": "thallium flux FluoZin2 fluorescence", "how_it_was_run": "(§1)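 Test system: Tet-inducible ROMK-expressing cells, induced overnight in serum-free medium / Dosing: 11-point compound series in threefold dilution steps / Timing: 20 min room-temperature dye loading, 20 min compound preincubation / Technique: FluoZin2 thallium flux fluorescence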", "values": [
      {"smiles": "FC(F)(F)c1cc(CN2CCOCCOCCN(Cc3cc(C(F)(F)F)cc(C(F)(F)F)c3)CCOCC2)cc(C(F)(F)F)c1", "IC50": "24.3 µM"},
      {"smiles": "COc1cccc(CN2CCOCCOCCN(Cc3cccc(OC)c3)CCOCC2)c1", "IC50": "25.2 µM"},
      {"smiles": "CN(C)c1ccc(CN2CCOCCOCCN(Cc3ccc(N(C)C)cc3)CCOCC2)cc1", "IC50": "inactive"},
      {"smiles": "COc1ccccc1CN1CCOCCOCCN(Cc2ccccc2OC)CCOCC1", "IC50": "inactive"},
      {"smiles": "Cc1ccsc1CN1CCOCCOCCN(Cc2sccc2C)CCOCC1", "IC50": "19.7 µM"},
      {"smiles": "O=[N+]([O-])c1ccc(CN2CCOCCOCCN(Cc3ccc([N+](=O)[O-])cc3)CCOCC2)cc1", "IC50": "14.2 µM"},
      {"smiles": "Cc1ccccc1CN1CCOCCOCCN(Cc2ccccc2C)CCOCC1", "IC50": "13.3 µM"},
      {"smiles": "N#Cc1cccc(CN2CCOCCOCCN(Cc3cccc(C#N)c3)CCOCC2)c1", "IC50": "0.324 µM"},
      {"smiles": "FC(F)(F)c1cccc(CN2CCOCCOCCN(Cc3cccc(C(F)(F)F)c3)CCOCC2)c1", "IC50": "30.6 µM"},
      {"smiles": "COC(=O)c1ccc(CN2CCOCCOCCN(Cc3ccc(C(=O)OC)cc3)CCOCC2)cc1", "IC50": "32.6 µM"},
      {"smiles": "O=[N+]([O-])c1ccccc1CN1CCOCCOCCN(Cc2ccccc2[N+](=O)[O-])CCOCC1", "IC50": "6.62 µM"},
      {"smiles": "Clc1ccc(CN2CCOCCOCCN(Cc3ccc(Cl)cc3)CCOCC2)cc1", "IC50": "inactive"},
      {"smiles": "Oc1ccccc1CN1CCOCCOCCN(Cc2ccccc2O)CCOCC1", "IC50": "inactive"},
      {"smiles": "CC(C)c1ccc(CN2CCOCCOCCN(Cc3ccc(C(C)C)cc3)CCOCC2)cc1", "IC50": "inactive"},
      {"smiles": "COc1cc(CN2CCOCCOCCN(Cc3cc(OC)cc(OC)c3)CCOCC2)cc(OC)c1", "IC50": "37.6 µM"},
      {"smiles": "COc1ccc(CN2CCOCCOCCN(Cc3ccc(OC)cc3)CCOCC2)cc1", "IC50": "inactive"},
      {"smiles": "N#Cc1ccccc1CN1CCOCCOCCN(Cc2ccccc2C#N)CCOCC1", "IC50": "8.53 µM"}
    ]},
    {"target": "ATP-sensitive inward rectifier potassium channel 1 (Homo sapiens) (UniProt P48048)", "test": "Kir1.1 thallium flux block, concentration series – Tet-inducible ROMK cells, FluoZin2, SAR follow-up (AID 1916)", "conditions": "thallium flux FluoZin2 fluorescence, at 1 mM (top of the series)", "how_it_was_run": "as §1", "values": [
      {"smiles": "N#Cc1cc(CN2CCOCCOCCN(Cc3ccc(F)c(C#N)c3)CCOCC2)ccc1F", "% TPNQ activity": "14.7%"},
      {"smiles": "CSc1ccc(CN2CCOCCOCCN(Cc3ccc(SC)cc3)CCOCC2)cc1", "% TPNQ activity": "inactive"},
      {"smiles": "COc1ccc(CN2CCOCCOCCN(Cc3ccc(OC)nc3)CCOCC2)cn1", "% TPNQ activity": "43.4%"}
    ]}
  ]
}
